From ChEMBL document CHEMBL1138229, “Novel cyano- and amidino-substituted derivatives of styryl-2-benzimidazoles and benzimidazo[1,2-a]quinolines. Synthesis, photochemical synthesis, DNA binding, and antitumor evaluation, part 3” (J Med Chem, 2007)

Columns and labels:
[1] = test system: HEp-2; test: Antitumor activity against human Hep2 cells after 72 hrs by MTT assay; format: functional, cell-based; conditions: HEp-2, 72 h
Method in brief: (§1)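 Cells from ATCC grown as monolayers in DMEM with 10% FBS, 2 mM L-glutamine, penicillin/streptomycin, 5% CO2, 37 °C. Seeded on day 0 at 1 × 10^4/mL (2 × 10^4/mL for MCF-7). Five 10-fold dilutions (10^-8 to 10^-4 mol/L) added, then 72 h exposure. MTT read at 570 nm; percent growth vs time-zero and untreated controls. IC50 by linear regression; quadruplicates, three experiments.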

[2] = test system: SW-620; test: Antitumor activity against human SW620 cells after 72 hrs by MTT assay; format: functional, cell-based; conditions: SW-620, 72 h; method in brief: as §1
[3] = test system: MCF7; test: Antitumor activity against human MCF7 cells after 72 hrs by MTT assay; format: functional, cell-based; conditions: MCF7, 72 h; method in brief: as §1
[4] = test system: MIA PaCa-2; test: Antitumor activity against human MiaPaCa2 cells after 72 hrs by MTT assay; format: functional, cell-based; conditions: MIA PaCa-2, 72 h; method in brief: as §1
[5] = test system: HeLa; test: Antitumor activity against human HeLa cells after 72 hrs by MTT assay; format: functional, cell-based; method in brief: as §1
[6] = Antiproliferative activity against human […] fibroblast after 72 hrs by MTT assay; format: functional; method in brief: as §1
[7] = test system: DNA; test: Binding affinity to calf thymus DNA by thermal melting temperature assay; format: nucleic-acid assay; conditions: Bos taurus
Method in brief: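 ct-DNA (as phosphate concentration) in sodium cacodylate buffer pH 7.0, I = 0.05 mol dm-3. Compound/polynucleotide ratio r = 0.3. Absorbance at 260 nm followed against temperature, ligand absorbance subtracted. Tm taken as transition midpoint by first derivative or tangent method. ΔTm = Tm(complex) − Tm(free DNA), averaged over at least two runs, error ±0.5 °C.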

[8] = test system: HeLa; test: Cell cycle arrest in human HeLa cells assessed as accumulation at S phase after 24 hrs at 5 uM; format: functional
Method in brief: (§2)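 Cells seeded at 2 × 10^5 per well and incubated overnight before compound at 5 × 10^-6 M. After 24, 48 or 72 h, attached and floating cells were pooled, PBS-washed and fixed in 70% ethanol. RNase A (0.1 µg/µl, 37 °C, 15 min), then propidium iodide 1 µg/mL; flow cytometry of 20 000 events. Results given as percent of cells per phase; significance at p < 0.05.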

[9] = test system: HeLa; test: Cell cycle arrest in human HeLa cells assessed as accumulation at G2/M phase after 24 hrs at 5 uM; format: functional; method in brief: as §2
[10] = test system: HeLa; test: Cell cycle arrest in human HeLa cells assessed as accumulation at G2/M phase after 72 hrs at 5 uM; format: functional; method in brief: as §2
[11] = test system: HeLa; test: Cell cycle arrest in human HeLa cells assessed as accumulation at S phase after 48 hrs at 5 uM; format: functional; method in brief: as §2
[12] = test system: HeLa; test: Cell cycle arrest in human HeLa cells assessed as accumulation at Sub G1 phase after 72 hrs at 5 uM; format: functional; method in brief: as §2
[13] = test system: HeLa; test: Cell cycle arrest in human HeLa cells assessed as accumulation at Sub G1 phase after 24 hrs at 5 uM; format: functional; method in brief: as §2
[14] = test system: HeLa; test: Cell cycle arrest in human HeLa cells assessed as accumulation at Sub G1 phase after 48 hrs at 5 uM; format: functional; method in brief: as §2
[15] = test system: HeLa; test: Cell cycle arrest in human HeLa cells assessed as accumulation at S phase after 72 hrs at 5 uM; format: functional; method in brief: as §2
[16] = test system: HeLa; test: Cell cycle arrest in human HeLa cells assessed as accumulation at G0/G1 phase after 48 hrs at 5 uM; format: functional; method in brief: as §2
[17] = test system: HeLa; test: Cell cycle arrest in human HeLa cells assessed as accumulation at G2/M phase after 48 hrs at 5 uM; format: functional; method in brief: as §2
[18] = test system: HeLa; test: Cell cycle arrest in human HeLa cells assessed as accumulation at G0/G1 phase after 72 hrs at 5 uM; format: functional; method in brief: as §2
[19] = test system: HeLa; test: Cell cycle arrest in human HeLa cells assessed as accumulation at G0/G1 phase after 24 hrs at 5 uM; format: functional; method in brief: as §2
[20] = test system: NCI-H460; test: Antitumor activity against human H460 cells after 72 hrs by MTT assay; format: functional, cell-based; conditions: NCI-H460, 72 h; method in brief: as §1

SMILES	IC50 [2]	IC50 [3]	IC50 [4]	IC50 [5]	ΔTm [7]	IC50 [1]	IC50 [6]	other results
CC(C)NC(=N)c1ccc2nc(/C=C\c3ccccc3Cl)[nH]c2c1	29 µM	35 µM	28 µM	19 µM		30 µM	> 100 µM	
N=C(N)c1ccc2ccc3nc4ccccc4n3c2c1	2.9 µM	4 µM	4.5 µM	4.9 µM	5.2 °C	4 µM	6.7 µM	
N=C(N)c1ccc2nc(/C=C/c3ccccc3Cl)[nH]c2c1	> 100 µM	22 µM	> 100 µM	7.5 µM		23 µM	> 100 µM	
N=C(N)c1ccc2nc3ccc4ccccc4n3c2c1	17 µM	9 µM	13 µM	5 µM	3.6 °C	13 µM	74 µM	
c1ccc2c(c1)nc1ccc3ccc(C4=NCCN4)cc3n12	1.4 µM	5.3 µM	5.6 µM	7 µM	3.6 °C	2.4 µM	7.8 µM	
CC(C)NC(=N)c1ccc2ccc3nc4ccccc4n3c2c1	1.6 µM	2.2 µM	8.1 µM	1.7 µM	5 °C	1.6 µM	2.7 µM	
N#Cc1ccc2c(c1)nc1ccc3ccccc3n12	2 µM	21 µM	7 µM	4 µM			5 µM	IC50 [20]: 7 µM
Clc1ccccc1/C=C\c1nc2ccc(C3=NCCN3)cc2[nH]1	46 µM	23 µM	62 µM	11 µM		≥ 100 µM	> 100 µM	
N#Cc1ccc2nc3ccc4ccccc4n3c2c1	8 µM	18 µM	15 µM	0.05 µM			14 µM	IC50 [20]: 13 µM
COc1cccc2c1C(=O)c1c(O)c3c(c(O)c1C2=O)C[C@@](O)(C(=O)CO)C[C@@H]3O[C@H]1C[C@H](N)[C@H](O)[C@H](C)O1 [DOXORUBICIN]	0.02 µM	0.04 µM	0.02 µM	0.04 µM		0.04 µM		
C(=C\c1nc2ccc(C3=NCCN3)cc2[nH]1)/c1ccccc1	16 µM	7 µM	19 µM	4 µM	1.4 °C	16 µM	21 µM	
N#Cc1ccc(/C=C/c2nc3ccccc3[nH]2)cc1	23 µM	14 µM	36 µM	19 µM				IC50 [20]: 20 µM
Clc1ccccc1/C=C/c1nc2ccc(C3=NCCN3)cc2[nH]1	14 µM	5 µM	17 µM	4 µM		16 µM	42 µM	
N=C(N)c1ccc2nc(/C=C\c3ccccc3Cl)[nH]c2c1	> 100 µM	38 µM	85 µM	20 µM		29 µM	> 100 µM	
c1ccc2c(c1)ccc1nc3ccccc3n12	23 µM	16 µM	18 µM	12 µM		15 µM	14 µM	
CC(C)NC(=N)c1ccc2nc3ccc4ccccc4n3c2c1	3 µM	4 µM	3 µM	4 µM	3.7 °C	4 µM	10 µM	
COc1cc([C@@H]2c3cc4c(cc3[C@@H](O[C@@H]3O[C@@H]5CO[C@@H](C)O[C@H]5[C@H](O)[C@H]3O)[C@H]3COC(=O)[C@H]23)OCO4)cc(OC)c1O [ETOPOSIDE]	20 µM	50 µM	15 µM	3 µM				
CC(C)NC(=N)c1ccc2nc(/C=C/c3ccccc3Cl)[nH]c2c1	66 µM	16 µM	48 µM	10 µM		70 µM	> 100 µM	

The next lines start with results.

IC50 [2]	IC50 [3]	IC50 [4]	IC50 [5]	ΔTm [7]	SMILES	IC50 [1]	IC50 [6]	other results
15 µM	14 µM	15 µM	7 µM		N=C(NN1CCOCC1)c1ccc2nc(/C=C\c3ccccc3Cl)[nH]c2c1	9 µM	21 µM	
2 µM	4 µM	2 µM	3 µM	3.2 °C	Cl.N=C(NN1CCOCC1)c1ccc2nc3ccc4ccccc4n3c2c1	2 µM	4 µM	Activity [8]: 30%; Activity [9]: 34%; Activity [10]: 35%; Activity [11]: 37%; Activity [12]: 2%; Activity [13]: 3%; Activity [14]: 2%; Activity [15]: 39%; Activity [16]: 36%; Activity [17]: 27%; Activity [18]: 25%; Activity [19]: 36%
15 µM	29 µM	> 100 µM	2 µM	0.7 °C	N=C(N)c1ccc2nc(/C=C/c3ccccc3)[nH]c2c1	11 µM	> 100 µM	
4 µM	4 µM	5 µM	3 µM		N=C(NN1CCOCC1)c1ccc2nc(/C=C/c3ccccc3Cl)[nH]c2c1	10 µM	7 µM	
22 µM	25 µM	47 µM	13 µM	1.3 °C	N=C(NN1CCOCC1)c1ccc2nc(/C=C\c3ccccc3)[nH]c2c1	61 µM	22 µM	
> 100 µM	9 µM	> 100 µM	11 µM	1.1 °C	CC(C)NC(=N)c1ccc2nc(/C=C/c3ccccc3)[nH]c2c1	≥ 100 µM	> 100 µM	
70 µM	33 µM	84 µM	23 µM	1.2 °C	CC(C)NC(=N)c1ccc2nc(/C=C\c3ccccc3)[nH]c2c1	81 µM	> 100 µM	
78 µM	36 µM	> 100 µM	5.4 µM	-0.5 °C	N=C(N)c1ccc2nc(/C=C\c3ccccc3)[nH]c2c1	≥ 100 µM	> 100 µM	
1.9 µM	6.7 µM	10 µM	7 µM	3.2 °C	N=C(NN1CCOCC1)c1ccc2ccc3nc4ccccc4n3c2c1	4.7 µM	17.7 µM	
12 µM	14 µM	16 µM	6 µM	0.1 °C	N=C(NN1CCOCC1)c1ccc2nc(/C=C/c3ccccc3)[nH]c2c1	13 µM	20 µM	
2.5 µM	4 µM	4 µM	2 µM		N#Cc1ccc2nc(/C=C/c3ccccc3)[nH]c2c1		14 µM	IC50 [20]: 3 µM
